The values below come from ChEMBL document CHEMBL3994675, “Carbamylmethyl Mercaptoacetate Thioether: A Novel Scaffold for the Development of L1 Metallo-β-lactamase Inhibitors” (ACS Med Chem Lett, 2017).

Data set [1] in a line: Inhibition of L1 (unknown origin) expressed in Escherichia coli BL21(DE3) using cefazolin as substrate preincubated for 30 mins followed by substrate addition by UV-Visible spectrophotometric method. In outline:
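L1 IC50 measured in 30 mM Tris, pH 8.5, with cefazolin as substrate and inhibitor at 0.1–20 μM. Run in triplicate; mean ± SD reported.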

Data set [2] can be described thus: Inhibition of IMP1 (unknown origin) expressed in Escherichia coli BL21(DE3) at 100 uM using cefazolin as substrate preincubated for 30 mins followed by substrate addition by UV-Visible spectrophotometric method relative to control. The procedure, abridged: (§1)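 Purified enzyme preincubated with 100 μM inhibitor in its enzyme-specific buffer, then substrate added: 50 μM cefazolin for IMP-1 and L1, 40 μM imipenem for ImiS. Hydrolysis followed by UV-vis spectrophotometry. Preincubation times of 3–60 min were tested. % inhibition = activity without inhibitor (100%) minus residual activity.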

The nature of data set [3]: Inhibition of IMP1 (unknown origin) expressed in Escherichia coli BL21(DE3) at 100 uM using cefazolin as substrate preincubated for 3 to 60 mins followed by substrate addition by UV-Visible spectrophotometric method. The following applies: TDE = time-dependent effect. In outline:
as §1

For data set [4], the system named is Escherichia coli. Briefly: Growth inhibition of Escherichia coli DH10B harboring pBC SK(+)-L1 at 1024 ug/ml after 12 hrs macrodilution broth method. More on the design: species or system K-12 substr. DH10B. The procedure, abridged:
(§2)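 Cefazolin MIC determined for E. coli DH10B carrying pBC SK(+)-L1 and for E. coli not expressing L1, with and without compound.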

Data set [5] in a line: Inhibition of L1 (unknown origin) expressed in Escherichia coli BL21(DE3) at 100 uM using cefazolin as substrate preincubated for 3 to 60 mins followed by substrate addition by UV-Visible spectrophotometric method relative to control. The following applies: TDE = time-dependent effect. The procedure, abridged: as §1
A short description of data set [6]: Inhibition of L1 (unknown origin) expressed in Escherichia coli BL21(DE3) at 100 uM using cefazolin as substrate preincubated for 30 mins followed by substrate addition by UV-Visible spectrophotometric method relative to control. The procedure, abridged:
as §1

Data set [7] can be described thus: Inhibition of ImiS (unknown origin) expressed in Escherichia coli BL21(DE3) at 100 uM using imipenem as substrate preincubated for 3 to 60 mins followed by substrate addition by UV-Visible spectrophotometric method relative to control. The following applies: TDE = time-dependent effect. The procedure, abridged: as §1
Data set [8] in a line: Inhibition of ImiS (unknown origin) expressed in Escherichia coli BL21(DE3) at 100 uM using imipenem as substrate preincubated for 30 mins followed by substrate addition by UV-Visible spectrophotometric method relative to control. The procedure, abridged: as §1
A short description of data set [9]: Inhibition of L1 (unknown origin) expressed in Escherichia coli DH10B harboring pBC SK(+)-L1 assessed as potentiation of cefazolin-induced antibacterial activity by measuring cefazolin MIC at 1024 ug/ml after 12 hrs macrodilution broth method. In outline: (§3)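 Cefazolin MICs were read for E. coli DH10B carrying pBC SK(+)-L1 across a series of inhibitor concentrations. Cefazolin alone (no inhibitor) on the same strain served as the reference MIC. E. coli not expressing L1 was tested alongside as the susceptible comparator.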

For data set [10], the system named is Escherichia coli. Briefly: Growth inhibition of Escherichia coli DH10B at 1024 ug/ml after 12 hrs macrodilution broth method. Set-up: species or system K-12 substr. DH10B. The procedure, abridged:
as §2

In another data set the test system is L929. Briefly: Cytotoxicity against mouse L929 cells assessed as reduction in cell viability up to 400 uM after 48 hrs by CCK assay. To be noted: l929, 48 h. The format is cell-based. The procedure, abridged: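 L-929 mouse fibroblasts exposed to compound at 12.5, 25, 50, 100, 200 and 400 μM working concentrations; cell viability measured.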
Data set [11] is described as follows: Inhibition of L1 (unknown origin) expressed in Escherichia coli DH10B harboring pBC SK(+)-L1 assessed as potentiation of cefazolin-induced antibacterial activity by measuring cefazolin MIC at 64 ug/ml after 12 hrs macrodilution broth method. The procedure, abridged:
as §3

The nature of data set [12]: Inhibition of L1 (unknown origin) expressed in Escherichia coli DH10B harboring pBC SK(+)-L1 assessed as potentiation of cefazolin-induced antibacterial activity by measuring cefazolin MIC at 8 ug/ml after 12 hrs macrodilution broth method. The procedure, abridged: as §3
Data set [13] in a line: Inhibition of L1 (unknown origin) expressed in Escherichia coli DH10B harboring pBC SK(+)-L1 assessed as potentiation of cefazolin-induced antibacterial activity by measuring cefazolin MIC at 4 ug/ml after 12 hrs macrodilution broth method. The procedure, abridged: as §3
Data set [14] in a line: Inhibition of L1 (unknown origin) expressed in Escherichia coli DH10B harboring pBC SK(+)-L1 assessed as potentiation of cefazolin-induced antibacterial activity by measuring cefazolin MIC at 128 ug/ml after 12 hrs macrodilution broth method. The procedure, abridged:
as §3

Data set [15] can be described thus: Inhibition of L1 (unknown origin) expressed in Escherichia coli DH10B harboring pBC SK(+)-L1 assessed as potentiation of cefazolin-induced antibacterial activity by measuring cefazolin MIC at 512 ug/ml after 12 hrs macrodilution broth method. In outline: as §3
The nature of data set [16]: Inhibition of L1 (unknown origin) expressed in Escherichia coli DH10B harboring pBC SK(+)-L1 assessed as potentiation of cefazolin-induced antibacterial activity by measuring cefazolin MIC at 16 ug/ml after 12 hrs macrodilution broth method. In outline:
as §3

Data set [17] is described as follows: Inhibition of L1 (unknown origin) expressed in Escherichia coli DH10B harboring pBC SK(+)-L1 assessed as potentiation of cefazolin-induced antibacterial activity by measuring cefazolin MIC at 256 ug/ml after 12 hrs macrodilution broth method. In outline: as §3
Data set [18] is described as follows: Inhibition of L1 (unknown origin) expressed in Escherichia coli DH10B harboring pBC SK(+)-L1 assessed as potentiation of cefazolin-induced antibacterial activity by measuring fold reduction in cefazolin MIC at 1024 ug/ml after 12 hrs macrodilution broth method relative to cefazolin alone. The procedure, abridged: as §3
A short description of data set [19]: Inhibition of L1 (unknown origin) expressed in Escherichia coli DH10B harboring pBC SK(+)-L1 assessed as potentiation of cefazolin-induced antibacterial activity by measuring cefazolin MIC at 32 ug/ml after 12 hrs macrodilution broth method. The procedure, abridged: as §3

Broadly, the IC50 is the concentration at which inhibition is half-maximal. A low value points to greater potency. For orientation: inhibition means how much of the control response was suppressed. `O=C([O-])CSCC(=O)Nc1ccc(Cl)cc1.[K+]` displayed a concentration for half-maximal inhibition (IC50) in data set [1] of 20000 nM. Also, the inhibition in [2] was 48%; in data set [3], “Tde”; in data set [5], “Tde”; in data set [6] it was 73%; in [7], “Tde”; in data set [8] it was 25%. Moreover, the “growth inhibition (GI)” value in the data set on Escherichia coli [4] and in the data set with Escherichia coli [10] was “Non-Toxic” in each case. Also, the MIC in [9] stood at 16 µg/mL.

Regarding `O=C([O-])CSCC(=O)Nc1ccc(C(=O)O)cc1.[K+]`, 7500 nM corresponded to half-maximal inhibition in data set [1] (IC50). Also, the inhibition in data set [2] is 71%; in [3], “Tde”; in data set [5] it was “Tde”; in data set [6] it was 75%; in data set [7], “Tde”; in [8], 87%. Moreover, the “growth inhibition (GI)” value with Escherichia coli [4] and with Escherichia coli [10] was “Non-Toxic” throughout. Moreover, the MIC in data set [9] was 16 µg/mL.

Consider `O=C([O-])CSCC(=O)Nc1ccccc1O.[K+]`, for which, in data set [1], the IC50 turned out to be 580 nM. Also, the inhibition was 40% in data set [2]; “Tde” in data set [3]; “Tde” in [5]; 95% in [6]; “Tde” in [7]; 74% in data set [8]. Further, the “growth inhibition (GI)” value in the data set with Escherichia coli [4] and in the data set with Escherichia coli [10] was “Non-Toxic” throughout. Further, in data set [9], the MIC is 8 µg/mL.

The compound `CCCCNC(=O)CSCC(=O)[O-].[K+]` yielded a 50% inhibitory concentration (IC50) in [1] of 1230 nM. In addition, the inhibition in [2] is 55%; in data set [3], “Tde”; in [5] it was “Tde”; in data set [6], 89%; in data set [7], “Tde”; in [8], 20%. Further, the “growth inhibition (GI)” value in the data set with Escherichia coli [4] and in the data set on Escherichia coli [10] was “Non-Toxic” each time. Further, the MIC in [9] turned out to be 16 µg/mL.

Compound `O=C([O-])CSCC(=O)Nc1ccccc1.[K+]` came in with an IC50 in data set [1] of 980 nM. Besides, the inhibition in data set [2] was 43%; in [3], “Tde”; in [5], “Tde”; in [6], 92%; in data set [7] it was “Tde”; in data set [8] it was 18%. Besides, the “growth inhibition (GI)” value in the data set on Escherichia coli [4] and with Escherichia coli [10] was “Non-Toxic” in each case. In addition, in the data set with L929, the Activity entry is listed as “Non-Toxic”. The MIC in data set [9] amounted to 16 µg/mL.

For the compound `O=C([O-])CSCC(=O)Nc1ccccc1[N+](=O)[O-].[K+]`, the 50% inhibitory concentration (IC50) in data set [1] stood at 4210 nM. The inhibition in data set [2] is 44%; in data set [3] it was “Tde”; in data set [5] it was “Tde”; in data set [6] it was 77%; in data set [7], “Tde”; in data set [8] it was 21%. Moreover, the “growth inhibition (GI)” value with Escherichia coli [4] and in the data set on Escherichia coli [10] was “Non-Toxic” in each case. The Activity entry in the data set with L929 is reported as “Non-Toxic”. Also, in [9], the MIC was 16 µg/mL.

With `O=C([O-])CSCC(=O)Nc1ccc([N+](=O)[O-])cc1.[K+]`, the IC50 in data set [1] was over 20000 nM. Further, the inhibition in data set [2] is 45%; in data set [3] it was “Tde”; in data set [5] it was “Tde”; in data set [6], 71%; in data set [7], “Tde”; in [8], 85%. The “growth inhibition (GI)” value in the data set on Escherichia coli [4] and in the data set with Escherichia coli [10] was “Non-Toxic” throughout. In addition, the MIC in data set [11] is 16 µg/mL; in data set [12] it was 16 µg/mL; in [13], 16 µg/mL; in [14], 8 µg/mL; in data set [15] it was 8 µg/mL; in [16], 16 µg/mL. Besides, the MIC in [17] worked out at 8 µg/mL; in data set [9], 2 µg/mL; in data set [19] it was 16 µg/mL. Also, in data set [18], the fold change (FC) was 8.

The compound `O=C([O-])CSCC(=O)NCc1ccccc1.[K+]` showed a 50% inhibitory concentration (IC50) in data set [1] of 460 nM. Moreover, the inhibition is 51% in data set [2]; “Tde” in data set [3]; “Tde” in [5]; 97% in data set [6]; “Tde” in data set [7]; 21% in data set [8]. The “growth inhibition (GI)” value in the data set with Escherichia coli [4] and with Escherichia coli [10] was “Non-Toxic” throughout. Further, in [9], the MIC was 16 µg/mL.

For `CCCCc1ccc(NC(=O)CSCC(=O)[O-])cc1.[K+]`, in data set [1], the half-maximal inhibitory concentration (IC50) is 430 nM. The inhibition is 64% in [2]; “Tde” in data set [3]; “Tde” in data set [5]; 97% in data set [6]; “Tde” in [7]; 29% in [8]. Further, the “growth inhibition (GI)” value in the data set on Escherichia coli [4] and with Escherichia coli [10] was “Non-Toxic” throughout. Also, the MIC in data set [11] was 16 µg/mL; in data set [12], 16 µg/mL; in data set [13], 16 µg/mL; in data set [14] it was 16 µg/mL; in [15], 8 µg/mL; in data set [16], 16 µg/mL. In addition, the MIC was 8 µg/mL in data set [17], 2 µg/mL in [9] and 16 µg/mL in [19]. Further, the fold change (FC) in data set [18] is 8.

Compound `CC(C)(C)NC(=O)CSCC(=O)[O-].[K+]` had an IC50 in data set [1] of 750 nM. Moreover, the inhibition was 69% in data set [2]; “Tde” in data set [3]; “Tde” in data set [5]; 91% in data set [6]; “Tde” in data set [7]; 21% in data set [8]. The “growth inhibition (GI)” value in the data set on Escherichia coli [4] and with Escherichia coli [10] was “Non-Toxic” throughout. For the same compound, the Activity entry in the data set on L929 is reported as “Non-Toxic”. In addition, the MIC in data set [9] was found to be 16 µg/mL.

Regarding `Cc1ccccc1NC(=O)CSCC(=O)[O-].[K+]`, it took 460 nM to reach half-maximal inhibition in data set [1] (IC50). The inhibition in data set [2] is 50%; in data set [3], “Tde”; in [5], “Tde”; in data set [6], 95%; in data set [7] it was “Tde”; in data set [8], 24%. Further, the “growth inhibition (GI)” value in the data set on Escherichia coli [4] and with Escherichia coli [10] was “Non-Toxic” each time. Also, in [9], the MIC was determined as 16 µg/mL.

Compound `CC(C)CNC(=O)CSCC(=O)[O-].[K+]` displayed a half-inhibitory concentration (IC50) in data set [1] of 3810 nM. In addition, the inhibition in [2] was 59%; in data set [3], “Tde”; in data set [5], “Tde”; in data set [6], 78%; in data set [7], “Tde”; in data set [8], 23%. Besides, the “growth inhibition (GI)” value with Escherichia coli [4] and in the data set on Escherichia coli [10] was “Non-Toxic” throughout. For the same compound, in data set [9], the MIC is 16 µg/mL.
